Tests used:
Assay type in all cases: ADME, organism-based
[1] = Fraction unbound in iv dosed C57Bl/6JRccHsd mouse plasma measured at 80 mins
How it was run: (§1)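 Male mice given 3.6 MBq tracer i.v. via lateral tail vein; blocking groups got POP inhibitor i.p. (50 µmol/kg, 10 mL/kg, 1% DMSO in 0.9% NaCl) 10 min before. Heparinized cardiac blood on ice, gamma-counted, spun 5 min at 2000 g; plasma counted, precipitated with 1.5 volumes acetonitrile, respun; cell-bound, protein-bound and free fractions expressed as % of blood activity; n = 3.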

[2] = Fraction unbound in iv dosed C57Bl/6JRccHsd mouse plasma measured at 160 mins post dose pretreated with 50 umol/kg, ip prolyl oligopeptidase inhibitor KYP-2047 10 mins before compound dosing by SPECT analysis
How it was run: (§2)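 Mice got tracer i.v., some after i.p. KYP-2047 (50 µmol/kg) 10 min before. Cardiac blood was collected at 20, 40, 80 or 160 min and spun 5 min at 2000 g into cells and plasma. Plasma was precipitated with acetonitrile and pellet and supernatant were gamma-counted. Activity in cells, protein-bound and free plasma is given as % of total blood activity, n = 3.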

[3] = Drug uptake in iv dosed C57Bl/6JRccHsd mouse blood cells measured at 20 mins post dose pretreated with 50 umol/kg, ip prolyl oligopeptidase inhibitor KYP-2047 10 mins before compound dosing by SPECT analysis; details: in vivo; how it was run: as §2
[4] = Drug uptake in iv dosed C57Bl/6JRccHsd mouse blood cells measured at 160 mins; details: in vivo; how it was run: as §2
[5] = Drug uptake in iv dosed C57Bl/6JRccHsd mouse blood cells measured at 160 mins post dose pretreated with 50 umol/kg, ip prolyl oligopeptidase inhibitor KYP-2047 10 mins before compound dosing by SPECT analysis; details: in vivo; how it was run: as §2
[6] = Plasma protein binding in iv dosed C57Bl/6JRccHsd mouse measured at 20 mins post dose pretreated with 50 umol/kg, ip prolyl oligopeptidase inhibitor KYP-2047 10 mins before compound dosing by SPECT analysis; details: in vivo; how it was run: as §1
[7] = Plasma protein binding in iv dosed C57Bl/6JRccHsd mouse measured at 40 mins; details: read-out: PPB (converted); how it was run: as §1
[8] = Biodistribution in left brain hemisphere of iv dosed C57BL/6JRccHsd mouse LPS-induced acute neuroinflammation model dosed 24 hrs after LPS challenge and measured at 80 mins post dose; details: read-out: Drug uptake
How it was run: (§3)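 Male mice under isoflurane got a stereotaxic LPS injection (E. coli 055:B5) into the left striatum, with buprenorphine 0.1 mg/kg s.c. for post-operative pain. The right hemisphere served as intact control. Tracer was given i.v. 24 h later. Left and right hemisphere and whole-brain radioactivity were measured 80 min post injection as %ID/g or %ID, n = 3.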

[9] = Biodistribution in right brain hemisphere of iv dosed C57BL/6JRccHsd mouse dosed 24 hrs after LPS challenge and measured at 80 mins post dose; details: read-out: Drug uptake; how it was run: as §3
[10] = tested on: Mus musculus; test: Biodistribution in gastrocnemius muscle of iv dosed C57BL/6JRccHsd mouse turpentine-induced acute localized inflammation model after 20 mins to 24 hrs by SPEC-CT analysis (reference value: 2.0 +/- 0.6 %ID/g); details: in vivo
[11] = tested on: Blood; test: Biodistribution in C57Bl/6JRccHsd mouse blood at 2.86 +/- 1.26 MBq, iv measured at 80 mins by SPECT analysis; details: in vivo
How it was run: (§4)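 Organs excised at 5, 20, 40, 80 or 160 min and radioactivity gamma-counted as %ID/g (brain also as %ID). Blocking groups received KYP-2047 (50 µmol/kg, 10 mL/kg, 1% DMSO in 0.9% NaCl) i.p. 10 min before tracer. Mean ± SD, n = 2–4 per time point. Blocking compared by two-tailed Student's t test.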

[12] = tested on: Lung; test: Biodistribution in C57Bl/6JRccHsd mouse lung at 2.86 +/- 1.26 MBq, iv measured at 80 mins by SPECT analysis; details: in vivo; how it was run: as §4
[13] = tested on: Heart; test: Biodistribution in C57Bl/6JRccHsd mouse heart at 2.86 +/- 1.26 MBq, iv measured at 80 mins by SPECT analysis; details: in vivo; how it was run: as §4
[14] = tested on: Kidney; test: Biodistribution in C57Bl/6JRccHsd mouse kidney at 2.86 +/- 1.26 MBq, iv measured at 80 mins by SPECT analysis; details: in vivo; how it was run: as §4
[15] = Biodistribution in C57Bl/6JRccHsd mouse urine at 2.86 +/- 1.26 MBq, iv measured at 80 mins by SPECT analysis; details: in vivo; how it was run: as §4
[16] = tested on: Blood; test: Biodistribution in C57Bl/6JRccHsd mouse blood at 2.86 +/- 1.26 MBq, iv measured at 80 mins post dose pretreated with 50 umol/kg, ip prolyl oligopeptidase inhibitor KYP-2047 10 mins before compound dosing by SPECT analysis; details: in vivo; how it was run: as §4
[17] = tested on: Lung; test: Biodistribution in C57Bl/6JRccHsd mouse lung at 2.86 +/- 1.26 MBq, iv measured at 80 mins post dose pretreated with 50 umol/kg, ip prolyl oligopeptidase inhibitor KYP-2047 10 mins before compound dosing by SPECT analysis; details: in vivo; how it was run: as §4
[18] = tested on: Heart; test: Biodistribution in C57Bl/6JRccHsd mouse heart at 2.86 +/- 1.26 MBq, iv measured at 80 mins post dose pretreated with 50 umol/kg, ip prolyl oligopeptidase inhibitor KYP-2047 10 mins before compound dosing by SPECT analysis; details: in vivo; how it was run: as §4
[19] = tested on: Muscle tissue; test: Biodistribution in C57Bl/6JRccHsd mouse muscle at 2.86 +/- 1.26 MBq, iv measured at 80 mins post dose pretreated with 50 umol/kg, ip prolyl oligopeptidase inhibitor KYP-2047 10 mins before compound dosing by SPECT analysis; details: in vivo; how it was run: as §4
[20] = tested on: Mus musculus; test: Biodistribution in C57Bl/6JRccHsd mouse salivary gland at 2.86 +/- 1.26 MBq, iv measured at 80 mins post dose pretreated with 50 umol/kg, ip prolyl oligopeptidase inhibitor KYP-2047 10 mins before compound dosing by SPECT analysis; details: in vivo; how it was run: as §4
[21] = tested on: Mus musculus; test: Biodistribution in C57Bl/6JRccHsd mouse tongue at 2.86 +/- 1.26 MBq, iv measured at 80 mins post dose pretreated with 50 umol/kg, ip prolyl oligopeptidase inhibitor KYP-2047 10 mins before compound dosing by SPECT analysis; details: in vivo; how it was run: as §4
[22] = tested on: Thyroid gland; test: Biodistribution in C57Bl/6JRccHsd mouse thyroid at 2.86 +/- 1.26 MBq, iv measured at 5 mins by SPECT analysis; details: in vivo; how it was run: as §4
[23] = tested on: Brain; test: Biodistribution in C57Bl/6JRccHsd mouse brain at 2.86 +/- 1.26 MBq, iv measured at 5 mins by SPECT analysis; details: in vivo; how it was run: as §4
[24] = tested on: Brain; test: Biodistribution in C57Bl/6JRccHsd mouse brain at 2.86 +/- 1.26 MBq, iv measured at 40 mins by SPECT analysis; details: in vivo; how it was run: as §4
[25] = tested on: Blood; test: Biodistribution in C57Bl/6JRccHsd mouse blood at 2.86 +/- 1.26 MBq, iv measured at 40 mins by SPECT analysis; details: in vivo; how it was run: as §4
[26] = tested on: Blood; test: Biodistribution in C57Bl/6JRccHsd mouse blood at 2.86 +/- 1.26 MBq, iv measured at 160 mins by SPECT analysis; details: in vivo; how it was run: as §4
[27] = Fraction unbound in iv dosed C57Bl/6JRccHsd mouse plasma measured at 20 mins; how it was run: as §2

- fraction unbound at 80 min [1]: 0.15
- fraction unbound at 160 min [2]: 0.58
- Drug uptake [3]: 53%
- Drug uptake [4]: 73%
- Drug uptake [5]: 42%
- PPB [6]: 0%
- fraction unbound at 40 min [7]: 0.98
- tissue uptake at 80 min [8]: 1.34 %ID/g
- tissue uptake at 80 min [9]: 1.09 %ID/g
- Drug uptake [10]: 0.8 % ID/g
- Drug uptake [11]: 2.1 % ID/g
- Drug uptake [12]: 14.67 % ID/g
- Drug uptake [13]: 12.2 % ID/g
- Drug uptake [14]: 10.02 % ID/g
- Drug uptake [15]: 2.23 % ID/g
- Drug uptake [16]: 2.69 % ID/g
- Drug uptake [17]: 1.54 % ID/g
- Drug uptake [18]: 1.34 % ID/g
- Drug uptake [19]: 0.59 % ID/g
- Drug uptake [20]: 1.52 % ID/g
- Drug uptake [21]: 1.44 % ID/g
- Drug uptake [22]: 52 % ID/g
- Drug uptake [23]: 0.43 %ID
- Drug uptake [24]: 0.76 %ID
- Drug uptake [25]: 7.6 % ID/g
- Drug uptake [26]: 2.1 % ID/g
- fraction unbound at 20 min [27]: 0.03
Structure (SMILES): N#C[C@@H]1CCCN1C(=O)[C@@H]1CCCN1C(=O)CCCc1ccc([123I])cc1
